Where a SMILES comes first, the peptide text is derived from it. The star is where a group is joined. 5FAM = O=C1OC2(c3ccc(O)cc3Oc3cc(O)ccc32)c2ccc(C(=O)*)cc21; βAla = NCCC(=O)O; X1 = OB(O)C*

We go through 4 compounds from publication PMC12800337 (Nature Communications, 2025).

One data set deals with S. aureus (MTCC 7443). In words: S. aureus staining, flow cytometry median fluorescence. In kind it is cell-based, Staphylococcus aureus. The note with it: 2 µM, PBS pH 7.4, 30 min, washed, flow cytometry median value.
For data set [1], the system named is S. aureus. Nature of the data set: Confocal imaging of stained S. aureus. Format: cell-based, Staphylococcus aureus. The note with it: confocal optical sectioning of stained S. aureus cells. The procedure, abridged:
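S. aureus (MTCC 7443) incubated with fluorescein-labelled test peptide for 30 min at 37 °C, washed three times in PBS. 5 µL of cells pressed under a coverslip on a glass slide to a single cell layer. Imaged by laser-scanning confocal microscopy with optical sectioning: 40× oil objective, argon laser at 10% power, gain 900–1100 HV, offset −0.5%. Representative of 2 independent experiments.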

The test system of another data set is E. coli (MTCC 1687). In words: E. coli staining. Format: cell-based. Conditions: P2 5 μM, confocal microscope. In short, it runs like this:
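E. coli and S. aureus each diluted 1:100 from secondary culture and grown to OD₆₀₀ 0.4, then mixed and pelleted at 5000 × g. Pellet incubated with fluorescein-labelled test peptide in PBS (pH 7.4) at 37 °C for 30 min. Washed twice in PBS, resuspended in 100 µL PBS, imaged by confocal microscopy (40× oil, argon laser). Representative of 2 independent experiments.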

The subject of the next data set is HEK 293. Nature of the data set: Mammalian cell staining, confocal microscope. In kind it is cell-based, human. Conditions: P2 5 µM, compared to the brightness detected on S. aureus. In short, it runs like this: (§1)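 Cells at 70% confluence detached with trypsin-EDTA and seeded at 1 × 10⁵ cells/well in glass-bottom dishes, then grown for 24 h. Medium replaced with PBS containing fluorescein-labelled test peptide; incubated 30 min at 37 °C. Washed three times with PBS, given fresh medium, imaged by confocal microscopy (40× oil, argon laser at 10%). Representative of 2 independent experiments.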

The subject of another data set is A549. In words: Mammalian cell staining, confocal microscope. In kind it is cell-based. The note with it: P2 5 µM, compared to the brightness detected on S. aureus. The procedure, abridged: as §1
Data set [2] can be described thus: Serum stability assay of peptides. Format: in vitro ADME. The note with it: human serum, fluorophore unlabeled peptides, HPLC. In short, it runs like this: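 Test peptide incubated in human serum; the remaining intact peptide was monitored by HPLC to derive half-life. Mean ± SEM from 3 independent replicates.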
The test system of data set [3] is S. aureus. Nature of the data set: Mannitol inhibition assay of Fl-P2 binding. Format: cell-based, Staphylococcus aureus. Conditions: 50 mM mannitol, P2 2 µM, flow cytometry.
The nature of data set [4]: Stability of BA-modified proteins as lyophilized powder. In kind it is physicochemical. Conditions: purified protein, confirmed by deconvoluted mass.

With `CSCC[C@H](NC(=O)[C@H](CCCNC(=N)N)NC(=O)[C@H](CCCNC(=N)N)NC(=O)[C@H](CCCCN)NC(=O)[C@H](C)NC(=O)[C@H](CCCNC(=N)N)NC(=O)CNC(=O)[C@@H](NC(=O)CCNC(=O)c1ccc2c(c1)C(=O)OC21c2ccc(O)cc2Oc2cc(O)ccc21)[C@@H](C)O)C(=O)N[C@@H](CSCB(O)O)C(=O)N[C@@H](Cc1ccc(O)cc1)C(=O)N[C@@H](CSCB(O)O)C(=O)N[C@@H](CCCNC(=N)N)C(=O)N[C@@H](CCCNC(=N)N)C(N)=O` [P2] ({5FAM-βAla}-TGRAKRRMC(X1)YC(X1)RR-NH2), in the data set on S. aureus (MTCC 7443), the “S. aureus staining efficiency relative to P0 and P3” value was ~ 40 fold. For the same compound, the “uptake in bacterial cytosol (optical sectioning)” value in the data set on S. aureus [1] is given as “uptake of P2 in bacterial cytosol”. Also, in the data set on E. coli (MTCC 1687), the “staining of E. coli” value is “no significant staining”. Besides, the “staining of HEK 293 cells” value with HEK 293 is listed as “minimal staining”. The “staining of A549 cells” value in the data set on A549 is given as “minimal staining”. The “serum half-life relative to parent UBI peptide (P0)” value in data set [2] was “around 14 times”. Further, the “staining ability of P2 after mannitol complexation (reduced to)” value in the data set on S. aureus [3] is on record as ~ 60%.
On to “BSA-BA: BSA with methylene-BA at a single free thiol site”, for which the “stability as a lyophilized powder (in words)” value in data set [4] was “stable for over a week”.
With TGRAKRRMCYNRR-NH2 [P1], the “S. aureus staining efficiency relative to P0 and P3” value with S. aureus (MTCC 7443) was ~ 8 fold.
On to “lysozyme-BA: lysozyme with methylene-BA conjugates at Cys6 and Cys115 (major product)”, for which, in data set [4], the “stability as a lyophilized powder (in words)” value was “stable for over a week”.
